Source: PubChem BioAssay (several laboratories)
In the library only some 5.6% were active in any assay of this set; here they are far more common.
CHOP inh: blocks CHOP induction under ER stress; CHO-K1 CHOP-promoter luciferase, tunicamycin-induced, 15-18 h; inhibition, % at 10 µM; hit rate 3.8% among 220,000; AID 2732;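 active = compounds that reduced the stress-induced luciferase reporter signal by more than about 70% of percent inhibition, limit read from the data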;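 also: 0% = tunicamycin plus vehicle and 100% = wells without tunicamycin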
MPTP inh: blocks calcium-induced mitochondrial swelling; isolated mouse mitochondria, Ca2+ swelling absorbance, 30 min; inhibition, % at 10 µM; hit rate 1.4% among 360,000;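 active = inhibition of 50% or more, scaled per plate between neutral and stimulator controls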;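 also: 0% = DMSO wells given calcium and 100% = 1 mM EGTA wells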
NR3A LBD binder: modulates the human NR3A ligand-binding domain; hit rate 2.5% among 340,000; AID 1259313; NR3A LBD differential scanning fluorimetry, Tm shift; 0% = protein alone, 100% = glycine-bound protein; Tm shift relative to glycine control, % at 25 µM;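 active = melting temperature shift of at least 10% of the positive control shift, at one fixed dose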
CHOP UPR activ: apoptotic UPR (CHOP) activation; AID 449763; CHO-CHOP luciferase reporter, luminescence; percent of tunicamycin response over DMSO baseline; hit rate 0.34% among 330,000; activation, % at 10 µM;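 active = at 10 µM dose, activation of 40% or more, normalized to positive control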;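 also: 100% = tunicamycin at 10 µg/mL and 0% = DMSO alone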
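assay system = CHO CHOP reporter cells | amount = 500 CHO-CHOP cells per well | buffer or medium = F12 with 10% FBS | incubation = 16-18 h cell attachment, then 6 h compound exposure, 37 °C | detection = luminescence read with Steady-Glo | read-out = percent activation relative to tunicamycin control | controls = tunicamycin high control, DMSO low control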
XBP1 UPR activ: adaptive UPR (XBP1) activation. CHO-XBP1 luciferase reporter, IRE1-XBP1 UPR activation, luminescence; percent of tunicamycin response, DMSO as zero. activation, % at 20 µM. hit rate 0.33% among 330,000;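 active = versus positive control, 20 µM dose yields 30% or more activation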;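 also: 100% = tunicamycin at 10 µg/mL and 0% = DMSO only wells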
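Material: IRE1-XBP1 luciferase reporter CHO line / Quantity: one thousand reporter cells per well / Buffer or medium: F12 with 10% serum / Compound: 20 µM single concentration, DMSO 1% / Times: 6 h treatment, 37 °C / Detection: Steady-Glo luciferase glow luminescence, 10 min after reagent addition / Benchmarks: tunicamycin high, DMSO low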
aDG glyco act: alpha-DG glycosylation activation; Pro5-aDG cells, alpha-DG glycosylation AlphaScreen (IIH6); 0% Pro5, 100% B10-LARGE cell signal; activation, % at 10 µM; hit rate 0.22% among 360,000;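 active = activation of at least 8% versus controls, or a plate z-score of at least 8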;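 also: Pro5 are CHO cells carrying HIG-tagged alpha-DG that lacks glycosylation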
CHOP inh conf: confirmation of CHOP induction inhibitors; CHO-CHOP promoter luciferase reporter, tunicamycin-induced, luminescence; inhibition, % at 10 µM; shares compounds with CHOP inh; hit rate 45% among 2,100;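 active = mean of three repeat readings of reporter signal inhibition above a set limit, cut at about 70% in these data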;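 also: 0% = tunicamycin plus vehicle and 100% = wells lacking tunicamycin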
Active calls of the source: *; · = not tested or not shown.

SMILES	CHOP inh	MPTP inh	NR3A LBD binder	CHOP UPR activ	XBP1 UPR activ	aDG glyco act	CHOP inh conf
CC1CCN(S(=O)(=O)c2ccc(C(=O)Nc3sccc3C(N)=O)cc2)CC1	97*	0	-1	5	0	1	58
O=C1NC[C@@H](Cc2cccc3ccccc23)N(CCc2cc(C(F)(F)F)cc(C(F)(F)F)c2)C1=O	97*	0	0	-3	-1	0	133*
O=C(Nc1nc2ccc(F)cc2s1)Oc1ccccc1	·	-1	-5	2	-1	0	·
Cc1ccc(-n2ccc(=O)c(-c3ccnc(SCc4cccc(Cl)c4)n3)n2)cc1	98*	0	-2	0	-2	0	54
c1cncc(CNCc2ccco2)c1	·	-1	0	·	·	0	·
COc1cc(NC(=O)CNC(=O)Cn2cnc3sc(C)c(C)c3c2=O)cc(OC)c1OC	·	0	·	·	·	0	·
COc1ccc(CC(=O)NNC2=Nc3cccc4cccc2c34)cc1	100*	7	5	-1	-3	0	-60
CCOc1ccc(N2C(=O)/C(=C\c3ccc(O)c(OC)c3)S(=O)(=O)C2c2cccc([N+](=O)[O-])c2)cc1 (stereo not given)	104*	-4	10*	5	4	0	80*
CCOc1ccc(NC(=O)Nc2ccccc2SC)cc1	5	-1	-6	3	1	0	·
CN1/C(=C/C(=O)c2nc(S(C)(=O)=O)ncc2Cl)C(C)(C)c2ccccc21	·	0	-1	-1	-10	0	117*
COc1cc2nc(N3CCN(C(=O)OCc4ccccc4)C(C(=O)NC(C)(C)C)C3)nc(N)c2cc1OC (stereo not given)	10	·	·	·	·	·	·
CN(C)CCCn1c(SCC(=O)Nc2nc(-c3cccc(Br)c3)cs2)nc2ccccc2c1=O	106*	0	-5	3	9	0	105*
O=C(Nc1ccccc1Cl)c1cc[n+]([O-])cc1	·	-1	-2	-2	-2	0	·
Cc1ccc(Cn2nc(C)c(NC(=O)c3cc(-c4ccc5c(c4)OCO5)on3)c2C)cc1	106*	·	-1	2	-1	·	68
O=C(Nc1nc2ccccc2n1Cc1ccc(Cl)cc1)c1ccco1	103*	3	-17	1	-1	2	-53
Cc1ccc(S(=O)(=O)N2CCN(C(=O)CSCc3ccc(C(C)C)cc3)CC2)cc1	·	1	0	1	-5	1	·
CCc1cc(C(=O)NCC2CCCO2)sc1C (stereo not given)	·	1	-1	2	-3	0	·
Cc1ccccc1-c1nnc(SCC(=O)N2CCCC2)o1	·	1	-2	3	-1	0	·
COc1ccc(-c2cc(C(F)(F)F)nc(S(=O)(=O)CCCC(=O)Nc3cc(C)on3)n2)cc1OC	106*	1	0	·	·	0	-140
O=C(c1ccco1)N1CCN(C2CN(C3CCCCC3)S(=O)(=O)C2)CC1 (stereo not given)	·	0	·	·	·	0	·
Cc1ccc(-n2nnnc2CCl)cc1	108*	-2	0	·	·	1	-50
Cc1cc(NC(=O)CSc2nc(CCC3CCCC3)nc3ccccc23)no1	53	0	-3	-2	-1	0	·
Cc1c(NC(=S)Nc2ccc(Cl)cc2)c(=O)n(-c2ccccc2)n1C	-5	-2	-1	0	1	0	·
CC1(C(=O)NS(=O)(=O)c2ccc(Cl)cc2)CCN1C(=O)C1(c2ccc(Cl)cc2)CCC1 (stereo not given)	·	2	·	·	·	0	·
N#C/C(=C\c1ccc(OC(=O)c2ccc(Cl)s2)cc1)c1nc2ccccc2[nH]1	107*	2	-5	9	18	0	34
SMILES	CHOP inh	MPTP inh	NR3A LBD binder	CHOP UPR activ	XBP1 UPR activ	aDG glyco act	CHOP inh conf
Nc1nc2ccccc2n1/N=C/c1cccnc1	8	-1	1	-1	-2	0	·
CCOC(=O)c1nnc(-c2cccs2)nc1Oc1ccccc1C(=O)OC	-1	-2	0	1	4	0	·
Fc1ccc(-c2nc3c4ccccc4ccn3c2Cc2cccc(Cl)c2)cc1	·	2	·	·	·	0	·
Cc1ccc(NC(=O)Nc2ccon2)cc1	·	-1	-1	3	0	0	·
O=C1C=C(c2ccccc2)C(=O)N1Nc1ccccc1	107*	-5	-1	-9	-10	0	-6
CCCOC(=O)C(C)n1cnc2scc(-c3ccc(C)cc3)c2c1=O (stereo not given)	·	1	2	-1	-1	0	·
CCCCCC(=O)Nc1cccc(C2=NOC3(C2)C[C@H](C(N)=O)N(C(=O)CCCCC)C3)c1 (stereo not given in full)	-10	-2	2	2	3	0	·
O=C(Nc1nnc(COc2ccc(F)cc2)s1)Nc1ccccc1F	99*	7	0	1	-1	0	2
CCCC(=O)N1N=C(c2ccccc2)CC1c1cn(C)c2ccccc12 (stereo not given)	105*	1	15*	0	1	0	9
Cc1cc(Sc2nc(N)ncc2[N+](=O)[O-])ncn1	106*	2	-2	-9	-6	0	26
Cc1ccc(NC(=O)C(=O)NCC2OCCc3ccccc32)cc1 (stereo not given)	105*	0	0	3	2	0	102*
COc1ccc(NS(=O)(=O)c2ccc(O)c(NC(=O)c3ccc(S(=O)(=O)N4CCCC4)cc3)c2)cc1	9	13	4	0	-2	0	·
Clc1ccc(-c2cn3cc(Br)ccc3n2)cc1Cl	66	1	-26	-2	-3	1	·
Nc1nonc1-c1nc2ccccc2n1Cc1ccc(F)cc1Cl	100*	-1	-14	4	6	0	-41
CCCCC1=CC2=C(c3ccco3)C(=O)C(C)(OC(=O)c3ccc(OC)cc3)C(=O)C2=CN1Cc1ccc(OC)cc1 (stereo not given)	-2	·	·	5	0	·	·
COc1ccccc1OCCCCCc1c(C)n[nH]c1C	62	33	2	0	2	0	·
O=c1[nH]c2ccc(Cl)cc2c(-c2ccccc2)c1CN1CCOCC1	-4	-2	0	0	-1	0	·
Cc1cc2cc(CN(Cc3ccco3)C(=O)C3CCCCC3)c(=O)[nH]c2cc1C	105*	6	0	-1	6	1	37
